Test system: Plasmodium falciparum
Test: Antiplasmodial activity against Plasmodium falciparum K1 as [3H]hypoxanthine uptake
Assay type: functional, organism-based
Details: K1, 72 h
Summary of the method: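 Erythrocytic stages of chloroquine- and pyrimethamine-resistant K1 strain grown in washed human A+ red cells, 2.5% hematocrit, 0.3% parasitemia. Medium was hypoxanthine-free RPMI 1640 with HEPES, NaHCO3, neomycin and AlbuMAX. DMSO stocks (10 mg/mL) tested as serial doubling dilutions for 48 h at 37 °C under 4% CO2, 3% O2, 93% N2. [3H]hypoxanthine then added for 24 h, cells harvested onto filters, scintillation counted.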

## O=C(CCCOc1ccccc1)NC[C@H]1O[C@@H](n2cnc3c(NCc4ccc(Oc5ccccc5)cc4)ncnc32)[C@H](O)[C@@H]1O
  IC50: 2800 nM

## O=C(Cc1cccc2ccccc12)NC[C@H]1O[C@@H](n2cnc3c(NCc4ccc(Oc5ccccc5)cc4)ncnc32)[C@H](O)[C@@H]1O
  IC50: 300 nM

## O=C(NC[C@H]1O[C@@H](n2cnc3c(NCc4ccc(Oc5ccccc5)cc4)ncnc32)[C@H](O)[C@@H]1O)c1ccc(Oc2ccccc2)cc1
  IC50: 3300 nM

## O=C(NC[C@H]1O[C@@H](n2cnc3c(NCc4ccc(Oc5ccccc5)cc4)ncnc32)[C@H](O)[C@@H]1O)c1cc(Cl)cc(Cl)c1
  IC50: 3500 nM

## O=C(NC[C@H]1O[C@@H](n2cnc3c(NCc4ccc(Oc5ccccc5)cc4)ncnc32)[C@H](O)[C@@H]1O)c1ccc2c(c1)[nH]c(=O)n2Cc1ccccn1
  IC50: 2100 nM

## COc1cccc(CC(=O)NC[C@H]2O[C@@H](n3cnc4c(NCc5ccc(Oc6ccccc6)cc5)ncnc43)[C@H](O)[C@@H]2O)c1
  IC50: 3400 nM

## O=C(NC[C@H]1O[C@@H](n2cnc3c(NCc4ccc(Oc5ccccc5)cc4)ncnc32)[C@H](O)[C@@H]1O)c1ccc2c(c1)[nH]c(=O)n2COc1ccccc1
  IC50: 3300 nM

## O=C(CCCc1c[nH]c2ccccc12)NC[C@H]1O[C@@H](n2cnc3c(NCc4ccc(Oc5ccccc5)cc4)ncnc32)[C@H](O)[C@@H]1O
  IC50: > 8500 nM

## CC(C)=CC(=O)NC[C@H]1O[C@@H](n2cnc3c(NCc4ccc(Oc5ccccc5)cc4)ncnc32)[C@H](O)[C@@H]1O
  IC50: 4300 nM

## CC(C)CCC(=O)NC[C@H]1O[C@@H](n2cnc3c(NCc4ccc(Oc5ccccc5)cc4)ncnc32)[C@H](O)[C@@H]1O
  IC50: 4600 nM

## O=C(NC[C@H]1O[C@@H](n2cnc3c(NCc4ccc(Oc5ccccc5)cc4)ncnc32)[C@H](O)[C@@H]1O)c1ccc2c(c1)ncn2Cc1ccccn1
  IC50: 4000 nM

## COCCCn1c(=O)[nH]c2cc(C(=O)NC[C@H]3O[C@@H](n4cnc5c(NCc6ccc(Oc7ccccc7)cc6)ncnc54)[C@H](O)[C@@H]3O)ccc21
  IC50: 900 nM

## C=CCn1cnc2cc(C(=O)NC[C@H]3O[C@@H](n4cnc5c(NCc6ccc(Oc7ccccc7)cc6)ncnc54)[C@H](O)[C@@H]3O)ccc21
  IC50: 2700 nM

## O=C(CCCc1ccccc1)NC[C@H]1O[C@@H](n2cnc3c(NCc4ccc(Oc5ccccc5)cc4)ncnc32)[C@H](O)[C@@H]1O
  IC50: 2600 nM

## O=C(Cc1cccc(Cl)c1)NC[C@H]1O[C@@H](n2cnc3c(NCc4ccc(Oc5ccccc5)cc4)ncnc32)[C@H](O)[C@@H]1O
  IC50: 3100 nM

## O=C(NC[C@H]1O[C@@H](n2cnc3c(NCc4ccc(Oc5ccccc5)cc4)ncnc32)[C@H](O)[C@@H]1O)c1ccc2c(c1)ncn2Cc1cccc2ccccc12
  IC50: 2200 nM

## CCCCCn1cnc2cc(C(=O)NC[C@H]3O[C@@H](n4cnc5c(NCc6ccc(Oc7ccccc7)cc6)ncnc54)[C@H](O)[C@@H]3O)ccc21
  IC50: 1500 nM

## CCCCn1c(=O)[nH]c2cc(C(=O)NC[C@H]3O[C@@H](n4cnc5c(NCc6ccc(Oc7ccccc7)cc6)ncnc54)[C@H](O)[C@@H]3O)ccc21
  IC50: 3100 nM

## COCCCn1cnc2cc(C(=O)NC[C@H]3O[C@@H](n4cnc5c(NCc6ccc(Oc7ccccc7)cc6)ncnc54)[C@H](O)[C@@H]3O)ccc21
  IC50: 2600 nM

## O=C(NC[C@H]1O[C@@H](n2cnc3c(NCc4ccc(Oc5ccccc5)cc4)ncnc32)[C@H](O)[C@@H]1O)c1ccc2c(c1)[nH]c(=O)n2CCC1=CCCCC1
  IC50: 2900 nM

## CCN(CC)CCCC(C)Nc1ccnc2cc(Cl)ccc12 (stereo unspecified) [CHLOROQUINE]
  IC50: 900 nM

— ChEMBL document CHEMBL1152746, “Inhibitors of adenosine consuming parasites through polymer-assisted solution phase synthesis of lipophilic 5'-amido-5'-deoxyadenosine derivatives” (Bioorg Med Chem, 2009)
